ChEMBL document CHEMBL2062417, “Biotinylated quercetin as an intrinsic photoaffinity proteomics probe for the identification of quercetin target proteins” (Bioorg Med Chem, 2011)
Active and inactive are the calls of the source.

What was measured:
Jurkat = assay: Binding affinity to quercetin binding protein in human Jurkat cells at 150 uM followed by UV irradiation for 30 mins with Wood's glass filtered medium pressure mercury arc light after cell lysis measured after denaturing wash by Western blotting based pull down assay in presence of heat shock
Summary of the method: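 Streptavidin pull-downs from heat-shocked, BioQ-treated (150 μM), UV-irradiated Jurkat cells received a 2% SDS wash. Proteins were transferred from SDS gels to nitrocellulose and blocked overnight in 3% BSA at 4 °C. Blots were probed 1 h with HRP-conjugated anti-biotin antibody and developed with 4-chloro-1-naphthol/0.01% H2O2, with no-UV and no-probe controls.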

[1] = target: RuvB-like 2 (Homo sapiens) (UniProt Q9Y230); assay: Binding affinity to RUVBL2 in human Jurkat cells at 150 uM followed by UV irradiation for 30 mins with Wood's glass filtered medium pressure mercury arc light prior to cell lysis measured after denaturing wash by SDS-PAGE based pull down assay
Summary of the method: (§1)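 Jurkat cells were grown in RPMI with 10% FBS (about 15×10^6 cells) and treated 2 h with 150 μM BioQ in 3% aqueous DMSO. They were heat-shocked at 43 °C for 30 min, recovered 1 h at 37 °C, and UV-irradiated (320–400 nm, peak 365 nm, 30 min, 4 °C) before or after sonication lysis. Streptavidin-agarose capture ran 1 h. Beads were washed ≥3× with lysis buffer or 2% SDS Tris pH 7.4, boiled, run on 12% SDS-PAGE and silver-stained.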

[2] = target: Heat shock-related 70 kDa protein 2 (Homo sapiens) (UniProt P54652); assay: Binding affinity to HSPA2 in human Jurkat cells at 150 uM followed by UV irradiation for 30 mins with Wood's glass filtered medium pressure mercury arc light prior to cell lysis measured after denaturing wash by LC-MS/MS based pull down assay
Summary of the method: (§2)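 Silver-stained bands from cells irradiated before lysis were excised, destained, reduced with 10 mM DTT, alkylated with 50 mM iodoacetamide and digested with trypsin overnight. Peptides were extracted in 1% TFA/50% acetonitrile. Nano-C18 LC used a 2–50% acetonitrile gradient with 0.1% formic acid over 50 min at 260 nL/min, followed by MS/MS identification.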

[3] = target: Actin, cytoplasmic 1 (Homo sapiens) (UniProt P60709); assay: Binding affinity to ACTB in human Jurkat cells at 150 uM followed by UV irradiation for 30 mins with Wood's glass filtered medium pressure mercury arc light prior to cell lysis measured after denaturing wash by LC-MS/MS based pull down assay; summary of the method: as §2
[4] = target: Actin, cytoplasmic 1 (Homo sapiens) (UniProt P60709); assay: Binding affinity to ACTB in human Jurkat cells at 150 uM followed by UV irradiation for 30 mins with Wood's glass filtered medium pressure mercury arc light prior to cell lysis measured after denaturing wash by SDS-PAGE based pull down assay; summary of the method: as §1
[5] = target: Eukaryotic translation initiation factor 3 subunit F (Homo sapiens) (UniProt O00303); assay: Binding affinity to EIF3F in human Jurkat cells at 150 uM followed by UV irradiation for 30 mins with Wood's glass filtered medium pressure mercury arc light after cell lysis measured after denaturing wash by SDS-PAGE based pull down assay; summary of the method: as §1
[6] = target: Heat shock protein HSP 90-alpha (Homo sapiens) (UniProt P07900); assay: Binding affinity to HSP90AA1 in human Jurkat cells at 150 uM followed by UV irradiation for 30 mins with Wood's glass filtered medium pressure mercury arc light prior to cell lysis measured after denaturing wash by SDS-PAGE based pull down assay; summary of the method: as §1
[7] = target: Eukaryotic translation initiation factor 3 subunit F (Homo sapiens) (UniProt O00303); assay: Binding affinity to EIF3F in human Jurkat cells at 150 uM followed by UV irradiation for 30 mins with Wood's glass filtered medium pressure mercury arc light prior to cell lysis measured after denaturing wash by SDS-PAGE based pull down assay; summary of the method: as §1
[8] = target: Heat shock-related 70 kDa protein 2 (Homo sapiens) (UniProt P54652); assay: Binding affinity to HSPA2 in human Jurkat cells at 150 uM followed by UV irradiation for 30 mins with Wood's glass filtered medium pressure mercury arc light prior to cell lysis measured after denaturing wash by SDS-PAGE based pull down assay; summary of the method: as §1
[9] = target: T1, Splicing factor 3B subunit 3 (Homo sapiens) (UniProt Q15393); assay: Binding affinity to SF3B3 in human Jurkat cells at 150 uM followed by UV irradiation for 30 mins with Wood's glass filtered medium pressure mercury arc light after cell lysis measured after denaturing wash by SDS-PAGE based pull down assay; summary of the method: as §1
T1 sequence (whole entry): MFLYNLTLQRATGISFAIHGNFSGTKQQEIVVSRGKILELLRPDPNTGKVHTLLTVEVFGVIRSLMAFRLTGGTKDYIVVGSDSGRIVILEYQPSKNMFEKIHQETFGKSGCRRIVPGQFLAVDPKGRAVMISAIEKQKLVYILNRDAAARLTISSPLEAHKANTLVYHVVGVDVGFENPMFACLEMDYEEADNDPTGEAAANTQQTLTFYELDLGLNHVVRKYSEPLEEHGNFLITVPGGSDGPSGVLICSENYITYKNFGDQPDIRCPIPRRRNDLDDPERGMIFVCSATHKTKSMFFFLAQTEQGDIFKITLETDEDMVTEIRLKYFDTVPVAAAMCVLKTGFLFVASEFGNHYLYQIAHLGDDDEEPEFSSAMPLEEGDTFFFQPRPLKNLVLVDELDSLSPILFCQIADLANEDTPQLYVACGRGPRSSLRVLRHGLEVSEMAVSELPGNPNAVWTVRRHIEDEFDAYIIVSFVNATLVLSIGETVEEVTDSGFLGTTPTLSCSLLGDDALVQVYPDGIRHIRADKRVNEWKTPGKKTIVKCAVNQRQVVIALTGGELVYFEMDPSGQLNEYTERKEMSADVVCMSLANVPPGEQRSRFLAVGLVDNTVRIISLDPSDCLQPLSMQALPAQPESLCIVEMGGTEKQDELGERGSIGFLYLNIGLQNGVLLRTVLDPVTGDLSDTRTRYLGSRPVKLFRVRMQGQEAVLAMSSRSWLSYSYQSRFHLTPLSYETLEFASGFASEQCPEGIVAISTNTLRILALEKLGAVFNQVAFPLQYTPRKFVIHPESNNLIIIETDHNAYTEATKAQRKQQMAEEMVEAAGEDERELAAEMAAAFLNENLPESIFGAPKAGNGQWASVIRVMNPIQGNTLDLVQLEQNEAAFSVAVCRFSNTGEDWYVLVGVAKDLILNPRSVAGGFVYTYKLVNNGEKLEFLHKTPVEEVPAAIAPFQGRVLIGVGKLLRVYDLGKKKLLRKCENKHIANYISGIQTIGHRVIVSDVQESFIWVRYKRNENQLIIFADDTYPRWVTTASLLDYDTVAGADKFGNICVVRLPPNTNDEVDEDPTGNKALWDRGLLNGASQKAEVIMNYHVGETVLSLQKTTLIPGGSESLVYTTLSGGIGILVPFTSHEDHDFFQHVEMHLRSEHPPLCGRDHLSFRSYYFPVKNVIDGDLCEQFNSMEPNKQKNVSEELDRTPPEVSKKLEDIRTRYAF

[10] = target: Heat shock-related 70 kDa protein 2 (Homo sapiens) (UniProt P54652); assay: Binding affinity to HSPA2 in human Jurkat cells at 150 uM followed by UV irradiation for 30 mins with Wood's glass filtered medium pressure mercury arc light after cell lysis measured after denaturing wash by SDS-PAGE based pull down assay; summary of the method: as §1

Measured: Activity

Sequence of Heat shock-related 70 kDa protein 2 (Homo sapiens) (P54652 whole entry): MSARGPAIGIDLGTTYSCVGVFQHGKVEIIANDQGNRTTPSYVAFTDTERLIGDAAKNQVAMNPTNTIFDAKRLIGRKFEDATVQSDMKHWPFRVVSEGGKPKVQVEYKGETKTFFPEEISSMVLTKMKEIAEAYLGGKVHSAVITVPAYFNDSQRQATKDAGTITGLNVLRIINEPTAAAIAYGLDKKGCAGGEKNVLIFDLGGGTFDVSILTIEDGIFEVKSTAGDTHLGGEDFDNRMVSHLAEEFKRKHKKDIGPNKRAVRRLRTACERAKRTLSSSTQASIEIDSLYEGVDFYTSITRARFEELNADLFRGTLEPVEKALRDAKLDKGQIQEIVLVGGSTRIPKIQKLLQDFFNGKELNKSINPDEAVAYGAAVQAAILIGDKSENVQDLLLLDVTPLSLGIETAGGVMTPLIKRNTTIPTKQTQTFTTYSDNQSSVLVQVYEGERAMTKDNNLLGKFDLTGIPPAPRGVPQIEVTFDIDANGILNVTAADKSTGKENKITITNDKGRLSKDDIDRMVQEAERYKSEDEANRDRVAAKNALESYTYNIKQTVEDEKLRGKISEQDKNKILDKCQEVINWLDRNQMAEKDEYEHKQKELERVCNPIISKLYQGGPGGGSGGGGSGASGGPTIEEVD
Sequence of Eukaryotic translation initiation factor 3 subunit F (Homo sapiens) (O00303 whole entry): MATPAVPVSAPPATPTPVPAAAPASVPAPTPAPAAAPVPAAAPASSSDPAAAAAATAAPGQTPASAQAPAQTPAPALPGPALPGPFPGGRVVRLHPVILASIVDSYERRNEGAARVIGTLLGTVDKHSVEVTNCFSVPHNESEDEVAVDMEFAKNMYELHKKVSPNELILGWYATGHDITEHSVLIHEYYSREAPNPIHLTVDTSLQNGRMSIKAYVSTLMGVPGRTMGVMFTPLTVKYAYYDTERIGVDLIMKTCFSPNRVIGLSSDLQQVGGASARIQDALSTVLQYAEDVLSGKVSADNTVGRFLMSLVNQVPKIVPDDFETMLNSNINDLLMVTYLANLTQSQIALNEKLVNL
Sequence of RuvB-like 2 (Homo sapiens) (Q9Y230 whole entry): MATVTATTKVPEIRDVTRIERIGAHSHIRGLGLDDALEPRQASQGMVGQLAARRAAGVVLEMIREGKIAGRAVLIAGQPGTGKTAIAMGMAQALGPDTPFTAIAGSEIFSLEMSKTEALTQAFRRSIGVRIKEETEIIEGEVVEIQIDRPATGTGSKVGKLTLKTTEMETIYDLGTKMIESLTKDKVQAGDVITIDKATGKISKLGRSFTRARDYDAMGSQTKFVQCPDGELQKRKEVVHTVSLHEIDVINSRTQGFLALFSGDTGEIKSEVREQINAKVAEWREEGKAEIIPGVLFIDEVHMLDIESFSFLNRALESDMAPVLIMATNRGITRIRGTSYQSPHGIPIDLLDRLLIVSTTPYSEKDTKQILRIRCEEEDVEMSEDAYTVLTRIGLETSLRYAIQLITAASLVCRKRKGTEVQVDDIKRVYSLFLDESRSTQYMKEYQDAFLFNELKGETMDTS

O=C(CCCC[C@@H]1SC[C@@H]2NC(=O)N[C@@H]21)NCCOCCOCCNC(=O)COc1cc(O)c2c(=O)c(O)c(-c3ccc(O)c(O)c3)oc2c1
active: all assays above
